{"source": "ChEMBL document CHEMBL5058577", "about": "“EUbOPEN Chemogenomics Library 2 (Multiplex)” (2022)", "test_system": "HEK-293T", "test": "Multiplex assay against HEK293T", "assay_type": "toxicity, cell-based", "settings": "human", "in_short": "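Live cells were stained at seeding with Hoechst33342, BioTracker Green Microtubule Cytoskeleton Dye, MitoTracker Red and Annexin V Alexa Fluor 680. Following compound addition, they were imaged on a CQ1 microscope at 37°C and 5% CO2 and gated by CellPathfinder machine learning into Hoechst high-intensity objects or normal cells, with normal cells split into healthy, pyknosed or fragmented nuclei and pyknosed cells into mitotic or apoptotic. Tubulin, mitochondrial-mass and membrane-permeability phenotypes are per cents of healthy-nucleus cells.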", "key": {"[1]": {"settings": "12 h, 1 µM, compound concentration 1 uM, replicate 1"}, "[2]": {"settings": "12 h, 1 µM, compound concentration 1 uM, replicate 2"}, "[3]": {"settings": "12 h, 10 µM, compound concentration 10 uM, replicate 1"}, "[4]": {"settings": "12 h, 10 µM, compound concentration 10 uM, replicate 2"}, "[5]": {"settings": "24 h, 1 µM, compound concentration 1 uM, replicate 1"}, "[6]": {"settings": "24 h, 1 µM, compound concentration 1 uM, replicate 2"}, "[7]": {"settings": "24 h, 10 µM, compound concentration 10 uM, replicate 1"}, "[8]": {"settings": "24 h, 10 µM, compound concentration 10 uM, replicate 2"}, "[9]": {"settings": "48 h, 1 µM, compound concentration 1 uM, replicate 1"}, "[10]": {"settings": "48 h, 1 µM, compound concentration 1 uM, replicate 2"}, "[11]": {"settings": "48 h, 10 µM, compound concentration 10 uM, replicate 1"}, "[12]": {"settings": "48 h, 10 µM, compound concentration 10 uM, replicate 2"}}}
{"smiles": "COc1ccccc1N1CCN(CCCCNC(=O)c2ccc3ccccc3c2)CC1.Cl", "values": [{"measurement": "Population Apoptotic (%)", "setting": "[1]", "result": 45, "unit": "%"}, {"measurement": "Population Healthy Nuclei (%)", "setting": "[1]", "result": 81, "unit": "%"}, {"measurement": "Population Hoechst High Intensity Objects (%)", "setting": "[1]", "result": 6, "unit": "%"}, {"measurement": "Population Mitochondria Different-Phenotype (%)", "setting": "[1]", "result": 53, "unit": "%"}, {"measurement": "Population Mitotic Cells (%)", "setting": "[1]", "result": 54, "unit": "%"}, {"measurement": "Population Normal (%)", "setting": "[1]", "result": 93, "unit": "%"}, {"measurement": "Population Tubulin-Different-Phenotype (%)", "setting": "[1]", "result": 41, "unit": "%"}, {"measurement": "Total Cell Count", "setting": "[1]", "result": 430}, {"measurement": "Population Apoptotic (%)", "setting": "[2]", "result": 36, "unit": "%"}, {"measurement": "Population Healthy Nuclei (%)", "setting": "[2]", "result": 79, "unit": "%"}, {"measurement": "Population Hoechst High Intensity Objects (%)", "setting": "[2]", "result": 5, "unit": "%"}, {"measurement": "Population Mitochondria Different-Phenotype (%)", "setting": "[2]", "result": 76, "unit": "%"}, {"measurement": "Population Mitotic Cells (%)", "setting": "[2]", "result": 63, "unit": "%"}, {"measurement": "Population Normal (%)", "setting": "[2]", "result": 94, "unit": "%"}, {"measurement": "Population Tubulin-Different-Phenotype (%)", "setting": "[2]", "result": 35, "unit": "%"}, {"measurement": "Total Cell Count", "setting": "[2]", "result": 354}, {"measurement": "Population Apoptotic (%)", "setting": "[3]", "result": 71, "unit": "%"}, {"measurement": "Population Healthy Nuclei (%)", "setting": "[3]", "result": 69, "unit": "%"}, {"measurement": "Population Hoechst High Intensity Objects (%)", "setting": "[3]", "result": 16, "unit": "%"}, {"measurement": "Population Mitochondria Different-Phenotype (%)", "setting": "[3]", "result": 90, "unit": "%"}, {"measurement": "Population Mitotic Cells (%)", "setting": "[3]", "result": 28, "unit": "%"}, {"measurement": "Population Normal (%)", "setting": "[3]", "result": 83, "unit": "%"}, {"measurement": "Population Tubulin-Different-Phenotype (%)", "setting": "[3]", "result": 75, "unit": "%"}, {"measurement": "Total Cell Count", "setting": "[3]", "result": 321}, {"measurement": "Population Apoptotic (%)", "setting": "[4]", "result": 70, "unit": "%"}, {"measurement": "Population Healthy Nuclei (%)", "setting": "[4]", "result": 75, "unit": "%"}, {"measurement": "Population Hoechst High Intensity Objects (%)", "setting": "[4]", "result": 15, "unit": "%"}, {"measurement": "Population Mitochondria Different-Phenotype (%)", "setting": "[4]", "result": 93, "unit": "%"}, {"measurement": "Population Mitotic Cells (%)", "setting": "[4]", "result": 29, "unit": "%"}, {"measurement": "Population Normal (%)", "setting": "[4]", "result": 84, "unit": "%"}, {"measurement": "Population Tubulin-Different-Phenotype (%)", "setting": "[4]", "result": 72, "unit": "%"}, {"measurement": "Total Cell Count", "setting": "[4]", "result": 256}, {"measurement": "Population Apoptotic (%)", "setting": "[5]", "result": 27, "unit": "%"}, {"measurement": "Population Healthy Nuclei (%)", "setting": "[5]", "result": 78, "unit": "%"}, {"measurement": "Population Hoechst High Intensity Objects (%)", "setting": "[5]", "result": 6, "unit": "%"}, {"measurement": "Population Mitochondria Different-Phenotype (%)", "setting": "[5]", "result": 38, "unit": "%"}, {"measurement": "Population Mitotic Cells (%)", "setting": "[5]", "result": 72, "unit": "%"}, {"measurement": "Population Normal (%)", "setting": "[5]", "result": 93, "unit": "%"}, {"measurement": "Population Tubulin-Different-Phenotype (%)", "setting": "[5]", "result": 32, "unit": "%"}, {"measurement": "Total Cell Count", "setting": "[5]", "result": 561}, {"measurement": "Population Apoptotic (%)", "setting": "[6]", "result": 36, "unit": "%"}, {"measurement": "Population Healthy Nuclei (%)", "setting": "[6]", "result": 82, "unit": "%"}, {"measurement": "Population Mitochondria Different-Phenotype (%)", "setting": "[6]", "result": 62, "unit": "%"}, {"measurement": "Population Mitotic Cells (%)", "setting": "[6]", "result": 63, "unit": "%"}, {"measurement": "Population Tubulin-Different-Phenotype (%)", "setting": "[6]", "result": 26, "unit": "%"}, {"measurement": "Total Cell Count", "setting": "[6]", "result": 444}, {"measurement": "Population Apoptotic (%)", "setting": "[7]", "result": 56, "unit": "%"}, {"measurement": "Population Healthy Nuclei (%)", "setting": "[7]", "result": 74, "unit": "%"}, {"measurement": "Population Hoechst High Intensity Objects (%)", "setting": "[7]", "result": 13, "unit": "%"}, {"measurement": "Population Mitochondria Different-Phenotype (%)", "setting": "[7]", "result": 96, "unit": "%"}, {"measurement": "Population Mitotic Cells (%)", "setting": "[7]", "result": 43, "unit": "%"}, {"measurement": "Population Normal (%)", "setting": "[7]", "result": 86, "unit": "%"}, {"measurement": "Population Tubulin-Different-Phenotype (%)", "setting": "[7]", "result": 87, "unit": "%"}, {"measurement": "Total Cell Count", "setting": "[7]", "result": 393}, {"measurement": "Population Apoptotic (%)", "setting": "[8]", "result": 60, "unit": "%"}, {"measurement": "Population Healthy Nuclei (%)", "setting": "[8]", "result": 69, "unit": "%"}, {"measurement": "Population Hoechst High Intensity Objects (%)", "setting": "[8]", "result": 17, "unit": "%"}, {"measurement": "Population Mitochondria Different-Phenotype (%)", "setting": "[8]", "result": 94, "unit": "%"}, {"measurement": "Population Mitotic Cells (%)", "setting": "[8]", "result": 39, "unit": "%"}, {"measurement": "Population Normal (%)", "setting": "[8]", "result": 82, "unit": "%"}, {"measurement": "Population Tubulin-Different-Phenotype (%)", "setting": "[8]", "result": 66, "unit": "%"}, {"measurement": "Total Cell Count", "setting": "[8]", "result": 276}, {"measurement": "Population Apoptotic (%)", "setting": "[9]", "result": 20, "unit": "%"}, {"measurement": "Population Healthy Nuclei (%)", "setting": "[9]", "result": 81, "unit": "%"}, {"measurement": "Population Hoechst High Intensity Objects (%)", "setting": "[9]", "result": 3, "unit": "%"}, {"measurement": "Population Mitochondria Different-Phenotype (%)", "setting": "[9]", "result": 34, "unit": "%"}, {"measurement": "Population Mitotic Cells (%)", "setting": "[9]", "result": 79, "unit": "%"}, {"measurement": "Population Normal (%)", "setting": "[9]", "result": 96, "unit": "%"}, {"measurement": "Population Tubulin-Different-Phenotype (%)", "setting": "[9]", "result": 20, "unit": "%"}, {"measurement": "Total Cell Count", "setting": "[9]", "result": 841}, {"measurement": "Population Apoptotic (%)", "setting": "[10]", "result": 46, "unit": "%"}, {"measurement": "Population Healthy Nuclei (%)", "setting": "[10]", "result": 78, "unit": "%"}, {"measurement": "Population Hoechst High Intensity Objects (%)", "setting": "[10]", "result": 5, "unit": "%"}, {"measurement": "Population Mitochondria Different-Phenotype (%)", "setting": "[10]", "result": 37, "unit": "%"}, {"measurement": "Population Mitotic Cells (%)", "setting": "[10]", "result": 53, "unit": "%"}, {"measurement": "Population Normal (%)", "setting": "[10]", "result": 94, "unit": "%"}, {"measurement": "Population Tubulin-Different-Phenotype (%)", "setting": "[10]", "result": 22, "unit": "%"}, {"measurement": "Total Cell Count", "setting": "[10]", "result": 635}, {"measurement": "Population Apoptotic (%)", "setting": "[11]", "result": 60, "unit": "%"}, {"measurement": "Population Healthy Nuclei (%)", "setting": "[11]", "result": 77, "unit": "%"}, {"measurement": "Population Hoechst High Intensity Objects (%)", "setting": "[11]", "result": 8, "unit": "%"}, {"measurement": "Population Mitochondria Different-Phenotype (%)", "setting": "[11]", "result": 88, "unit": "%"}, {"measurement": "Population Mitotic Cells (%)", "setting": "[11]", "result": 40, "unit": "%"}, {"measurement": "Population Normal (%)", "setting": "[11]", "result": 91, "unit": "%"}, {"measurement": "Population Tubulin-Different-Phenotype (%)", "setting": "[11]", "result": 73, "unit": "%"}, {"measurement": "Total Cell Count", "setting": "[11]", "result": 519}, {"measurement": "Population Apoptotic (%)", "setting": "[12]", "result": 78, "unit": "%"}, {"measurement": "Population Healthy Nuclei (%)", "setting": "[12]", "result": 78, "unit": "%"}, {"measurement": "Population Hoechst High Intensity Objects (%)", "setting": "[12]", "result": 10, "unit": "%"}, {"measurement": "Population Mitotic Cells (%)", "setting": "[12]", "result": 21, "unit": "%"}, {"measurement": "Population Normal (%)", "setting": "[12]", "result": 89, "unit": "%"}, {"measurement": "Population Tubulin-Different-Phenotype (%)", "setting": "[12]", "result": 71, "unit": "%"}, {"measurement": "Total Cell Count", "setting": "[12]", "result": 329}]}
